This passage reports Kd results from paper PMC4244684 (The Journal of biological chemistry, 2007).

No end group written: not given here.

The target of this experiment is Su(dx) WW4 (Drosophila melanogaster, UniProt Q9Y0H4). In words: ITC binding of peptides to Su. In a few lines: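 Cleaved Su(dx) WW4 (GST fusion from E. coli BL21, glutathione-bead purified, PreScission-cleaved, dialysed overnight into ITC buffer) at 15–35 μm in cell; 1–1.5 mm peptide titrated in. Peptide and protein concentrations set by denaturing Trp/Tyr UV absorbance. 50 mm phosphate, 150 mm NaCl, pH 7.4, degassed; 25 °C. Dilution-corrected heats fitted for ΔH and Ka, n fixed at 1.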
Chain of Su(dx) WW4 (Q9Y0H4 515-557): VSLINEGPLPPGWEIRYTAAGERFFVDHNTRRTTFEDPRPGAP

For AKQPPSYEDC [N2], the Kd amounted to 45 ± 3 µM. Turning to AKQPPSYEDCIK [N1], the dissociation constant (Kd) stood at 45 ± 2 µM.

One may read the Kd as the concentration at which binding is half-saturated.
